Laboratory results from paper PMC8268672 (Bioorganic Chemistry, 2021).
Values after ≈ are worked out from the molar mass of the structure shown. Read-outs that look alike come from different tables or passages of the source.

What was measured:
[1] = system: Escherichia coli (ATCC 8739); assay: MIC, broth microdilution; format: cell-based; conditions: ATCC8739, read-out: Minimum inhibitory concentration (MIC), EC
How it was run: (§1)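 Broth microdilution per CLSI in Mueller-Hinton broth, using two-fold serial dilutions of test compound and reference drugs from 512 to 0.25. Bacterial broth cultures were grown 2-6 h to 0.5 McFarland turbidity, then diluted with sterile solution to the final inoculum. MIC is reported in µg/mL.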

[2] = system: Pseudomonas aeruginosa (MCCB 0035); assay: MIC, broth microdilution; format: cell-based; conditions: read-out: Minimum inhibitory concentration (MIC), PA
How it was run: as §1

[3] = system: Klebsiella aerogenes (NCIM-2098); assay: MIC, broth microdilution; format: cell-based; conditions: NCIM2098, read-out: Minimum inhibitory concentration (MIC), KA
How it was run: (§2)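 Antibacterial MICs by CLSI broth microdilution in Mueller-Hinton broth. Test compounds and standard drugs are serially diluted two-fold from 512 to 0.25. The bacterial broth culture is grown 2-6 h to a 0.5 McFarland turbidity, then adjusted with sterile solution to the final inoculum.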

[4] = system: Staphylococcus aureus (ATCC 29213); assay: MIC, broth microdilution; format: cell-based; conditions: ATCC29213, read-out: Minimum inhibitory concentration (MIC), SA
How it was run: as §2

[5] = system: Bacillus cereus (NCIM-2458); assay: MIC, broth microdilution; format: cell-based; conditions: NCIM2458, read-out: Minimum inhibitory concentration (MIC), BC
How it was run: as §1

[6] = system: Aspergillus niger (NCIM 2191); assay: MIC, broth microdilution; format: cell-based; conditions: NCIM2191, read-out: Minimum inhibitory concentration (MIC), AN
How it was run: (§3)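 Antifungal MICs by CLSI broth microdilution in Sabouraud liquid medium. Test compounds and standard drugs are serially diluted two-fold from 512 to 0.25. The fungal broth culture is grown 24 h at 35 °C to a 0.5 McFarland turbidity, then adjusted with sterile solution to the final inoculum.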

[7] = system: Candida albicans (NCIM 2087); assay: MIC, broth microdilution; format: cell-based; conditions: NCIM2087, read-out: Minimum inhibitory concentration (MIC), CA
How it was run: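 CLSI broth microdilution in Sabouraud liquid medium, with test compound two-fold serially diluted from 512 to 0.25. Fungal broth culture grown 24 h at 35 °C to 0.5 McFarland turbidity, then adjusted with sterile solution to a final […] inoculum. MIC expressed in µg/mL.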

[8] = system: Aspergillus fumigatus (NCIM 2081); assay: MIC, broth microdilution; format: cell-based; conditions: NCIM2081, read-out: Minimum inhibitory concentration (MIC), AF
How it was run: as §3

[9] = system: Cryptococcus neoformans (ATCC 9011); assay: MIC, broth microdilution; format: cell-based; conditions: ATCC9011, read-out: Minimum inhibitory concentration (MIC), CN
How it was run: as §3

[10] = system: Escherichia coli (ATCC 8739); assay: Agar disk diffusion, inhibition zone; format: cell-based; conditions: 100 µg/8 mm disc, triplicate, mean ± SD
How it was run: (§4)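 Agar disk diffusion on Mueller-Hinton agar plates seeded with a standard bacterial suspension. Test compound stock in DMSO, diluted with distilled water; 8 mm sterile filter-paper discs soaked in the solution. Ampicillin was the reference. Plates incubated at 35 °C for 24 h, in triplicate. Read-out is the average inhibition-zone diameter (mm) around each disc.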

[11] = system: Pseudomonas aeruginosa (MCCB 0035); assay: Agar disk diffusion, inhibition zone; format: cell-based; conditions: 100 µg/8 mm disc, triplicate, mean ± SD
[12] = system: Salmonella typhimurium (NCIM-2501); assay: Agar disk diffusion, inhibition zone; format: cell-based; conditions: 100 µg/8 mm disc, triplicate, mean ± SD
[13] = system: Klebsiella aerogenes (NCIM-2098); assay: Agar disk diffusion, inhibition zone; format: cell-based; conditions: 100 µg/8 mm disc, triplicate, mean ± SD
[14] = system: Staphylococcus aureus (ATCC 29213); assay: Agar disk diffusion, inhibition zone; format: cell-based; conditions: 100 µg/8 mm disc, triplicate, mean ± SD
How it was run: as §4

[15] = system: Bacillus cereus (NCIM-2458); assay: Agar disk diffusion, inhibition zone; format: cell-based; conditions: 100 µg/8 mm disc, triplicate, mean ± SD
[16] = system: Lactobacillus casei (NCIM-2651); assay: Agar disk diffusion, inhibition zone; format: cell-based; conditions: 100 µg/8 mm disc, triplicate, mean ± SD
[17] = system: Streptococcus pneumonia (ATCC 49619); assay: Agar disk diffusion, inhibition zone; format: cell-based; conditions: 100 µg/8 mm disc, triplicate, mean ± SD
[18] = system: Aspergillus niger (NCIM 2191); assay: Agar disk diffusion, inhibition zone; format: cell-based; conditions: 100 µg/8 mm disc, triplicate, mean ± SD
How it was run: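 For the fungal strain, discs soaked in test compound solution (DMSO stock diluted with distilled water) sat on seeded Mueller-Hinton agar. Clotrimazole was the reference. Incubation ran 48 h at 35 °C, in triplicate. Zone of growth inhibition recorded in mm as the mean diameter around each disc.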

[19] = system: Candida albicans (NCIM 2087); assay: Agar disk diffusion, inhibition zone; format: cell-based; conditions: 100 µg/8 mm disc, triplicate, mean ± SD
[20] = system: Aspergillus fumigatus (NCIM 2081); assay: Agar disk diffusion, inhibition zone; format: cell-based; conditions: 100 µg/8 mm disc, triplicate, mean ± SD
[21] = system: Cryptococcus neoformans (ATCC 9011); assay: Agar disk diffusion, inhibition zone; format: cell-based; conditions: 100 µg/8 mm disc, triplicate, mean ± SD
Vaccinia virus = assay: microbe, parasite or virus in culture; format: cell-based; conditions: Orthopoxvirus vaccinia, HEL, read-out: Antiviral EC50, Vaccinia virus
Adeno virus-2 = assay: CPE reduction assay in HEL cells; format: cell-based; conditions: read-out: Antiviral EC50, Adeno virus-2
Human Coronavirus (229E) = assay: CPE reduction assay in HEL cells; format: cell-based; conditions: read-out: Antiviral EC50, Human Coronavirus (229E)
Para-influenza-3 virus = assay: CPE reduction assay in Vero cells; format: cell-based, Parainfluenza-3 virus; conditions: Vero, read-out: Antiviral EC50, Para-influenza-3 virus
Reovirus-1 = assay: CPE reduction assay in Vero cells; format: cell-based; conditions: read-out: Antiviral EC50, Reovirus-1
Sindbis virus = assay: CPE reduction assay in Vero cells; format: cell-based; conditions: read-out: Antiviral EC50, Sindbis virus
Coxsackie virus B4 = assay: CPE reduction assay in Vero cells; format: cell-based; conditions: Enterovirus B, read-out: Antiviral EC50, Coxsackie virus B4
Punta Toro virus = assay: CPE reduction assay in Vero cells; format: cell-based; conditions: read-out: Antiviral EC50, Punta Toro virus
Yellow Fever virus = assay: microbe, parasite or virus in culture; format: cell-based; conditions: Yellow fever virus, Vero, read-out: Antiviral EC50, Yellow Fever virus
[22] = system: Influenza A/H1N1 A/Ned/378/05; assay: CPE reduction assay in MDCK cells; format: cell-based; conditions: Influenza A virus
[23] = system: Influenza A/H3N2 A/HK/7/87; assay: CPE reduction assay in MDCK cells; format: cell-based; conditions: Influenza A virus
Influenza B B/Ned/537/05 = assay: CPE reduction assay in MDCK cells; format: cell-based; conditions: Influenza B virus, read-out: Antiviral EC50, Influenza B B/Ned/537/05, MTS
[24] = system: Human embryonic lung (HEL) cells; conditions: HEL cell cultures; microscopically detectable alteration of normal cell morphology
Vero cells = conditions: Vero cell cultures; microscopically detectable alteration of normal cell morphology
[25] = system: Madin Darby canine kidney (MDCK) cells; conditions: dog
MT4 cells = conditions: MT4 cell cultures; colorimetric MTT cell viability assay
[26] = read-out: Antiviral EC50, Influenza A/H1N1 A/Ned/378/05, MTS
[27] = read-out: Antiviral EC50, Influenza A/H1N1 A/Ned/378/05, visual CPE score
[28] = read-out: Antiviral EC50, Influenza A/H3N2 A/HK/7/87, MTS
[29] = read-out: Antiviral EC50, Influenza A/H3N2 A/HK/7/87, visual CPE score

SMILES	MIC [1] [µg/mL]	MIC [2] [µg/mL]	MIC [3] [µg/mL]	MIC [4] [µg/mL]	MIC [5] [µg/mL]	MIC [6] [µg/mL]	MIC [7] [µg/mL]	MIC [8] [µg/mL]	MIC [9] [µg/mL]	Diameter of growth inhibition zone, EC [10] [mm]	Diameter of growth inhibition zone, PA [11] [mm]	Diameter of growth inhibition zone, ST [12] [mm]	Diameter of growth inhibition zone, KA [13] [mm]	Diameter of growth inhibition zone, SA [14] [mm]	Diameter of growth inhibition zone, BC [15] [mm]	Diameter of growth inhibition zone, LC [16] [mm]	Diameter of growth inhibition zone, SP [17] [mm]	Diameter of growth inhibition zone, AN [18] [mm]	Diameter of growth inhibition zone, CA [19] [mm]	Diameter of growth inhibition zone, AF [20] [mm]	further results
Cc1ccc(S(=O)(=O)N2C(=O)CSC2c2ccccc2[N+](=O)[O-])cc1 (stereo not drawn) [5o, 3-[(4-Methylphenyl)sulfonyl]-2-(2-nitrophenyl)-1,3-thiazolidin-4-one]	16 (≈ 42.3 µM)	32 (≈ 84.6 µM)	32 (≈ 84.6 µM)	16 (≈ 42.3 µM)	64 (≈ 169 µM)	16 (≈ 42.3 µM)	8 (≈ 21.1 µM)	16 (≈ 42.3 µM)	2 (≈ 5.28 µM)	16 ± 0.9	15 ± 1.1	10 ± 0.8	12 ± 0.34	15 ± 1.5	10 ± 0.6	12 ± 0.66	10 ± 1.5	19 ± 1.5	20 ± 1.1	18 ± 0.9	Diameter of growth inhibition zone, CN [21]: 19 ± 1.2 mm; EC50 (Vaccinia virus): > 100 µM; EC50 (Adeno virus-2): > 100 µM; EC50 (Human Coronavirus (229E)): > 100 µM; EC50 (Para-influenza-3 virus): > 100 µM; EC50 (Reovirus-1): > 100 µM; EC50 (Sindbis virus): > 100 µM; EC50 (Coxsackie virus B4): > 100 µM; EC50 (Punta Toro virus): > 100 µM; EC50 (Yellow Fever virus): > 100 µM; EC50 [22, 26]: > 100 µM; EC50 [22, 27]: > 100 µM; EC50 [23, 28]: > 100 µM; EC50 [23, 29]: > 100 µM; EC50 (Influenza B B/Ned/537/05): > 100 µM; Minimum cytotoxic conc. [24]: >100 µM; Minimum cytotoxic conc. (Vero cells): >100 µM; Cytotoxicity, Minimum cytotoxic conc. [25]: >100 µM; Minimum cytotoxic conc. (MT4 cells): >125 µM
Cc1ccc(S(=O)(=O)N2C(=O)CSC2c2cccc([N+](=O)[O-])c2)cc1 (stereo not drawn) [5p, 3-[(4-Methylphenyl)sulfonyl]-2-(3-nitrophenyl)-1,3-thiazolidin-4-one]	32 (≈ 84.6 µM)	64 (≈ 169 µM)	16 (≈ 42.3 µM)	32 (≈ 84.6 µM)	64 (≈ 169 µM)	8 (≈ 21.1 µM)	4 (≈ 10.6 µM)	8 (≈ 21.1 µM)	2 (≈ 5.28 µM)	16 ± 0.69	14 ± 1.1	12 ± 0.1	14 ± 0.75	16 ± 0.9	10 ± 0.4	12 ± 1.56	08 ± 0.87	20 ± 0.9	22 ± 1.2	20 ± 1.1	Diameter of growth inhibition zone, CN [21]: 19 ± 1.0 mm; EC50 (Vaccinia virus): > 100 µM; EC50 (Adeno virus-2): > 100 µM; EC50 (Human Coronavirus (229E)): > 100 µM; EC50 (Para-influenza-3 virus): > 100 µM; EC50 (Reovirus-1): > 100 µM; EC50 (Sindbis virus): > 100 µM; EC50 (Coxsackie virus B4): > 100 µM; EC50 (Punta Toro virus): > 100 µM; EC50 (Yellow Fever virus): > 100 µM; EC50 [22, 26]: > 100 µM; EC50 [22, 27]: > 100 µM; EC50 [23, 28]: > 100 µM; EC50 [23, 29]: > 100 µM; EC50 (Influenza B B/Ned/537/05): > 100 µM; Minimum cytotoxic conc. [24]: >100 µM; Minimum cytotoxic conc. (Vero cells): >100 µM; Cytotoxicity, Minimum cytotoxic conc. [25]: >100 µM; Minimum cytotoxic conc. (MT4 cells): >125 µM
